Reference: article PMC6460380 (Heliyon, 2019)
Structures can show the parent of a compound that is named as a salt.

Legend:
[1] = system: GST enzyme isolated from blueberry fruits (Vaccinium arctostaphylos L.); assay: In vitro inhibition of purified blueberry fruit GST by pesticides; format: biochemical; details: for Ki: Lineweaver-Burk graphs, 1/V versus 1/[GSH]; for Ki / Inhibition type: GSH as substrate; for Inhibition type: from Lineweaver-Burk graphs; for IC50: from activity (%) - pesticide concentration graphs, minimum five concentrations
In short: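 GST purified from ripe berries (stored at -20 °C). The 1 mL assay used 0.1 M K-phosphate pH 7.0, CDNB (25 mM stock in ethanol) and GSH (20 mM stock). It was started with enzyme and absorbance was read for 3 min. Pesticides were tested at ≥5 concentrations against a no-pesticide control set as 100%. Ki and inhibition type came from 1/V versus 1/[GSH] plots.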

[2] = system: GST enzyme isolated from blueberry fruits (Vaccinium arctostaphylos L.); assay: Kinetic studies of purified blueberry fruit GST with substrates CDNB and GSH; format: biochemical; details: CDNB 0.05-1.6 mM at fixed GSH 20 mM; GSH 0.05-1.6 mM at fixed CDNB 25 mM
In short: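 The enzyme was blueberry GST purified by Sephadex G-100 gel filtration then GSH-agarose affinity chromatography with GSH gradient elution. Reactions were 1 mL in 0.1 M K-phosphate buffer pH 7.0, with one substrate varied and the other held fixed. The reaction was started by rapid enzyme addition and absorbance was followed spectrophotometrically for 3 min.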

Compound | Ki [1] [µM] | Inhibition type [1] | IC50 [1] [µM] | Inhibition of GST enzyme activity in vitro (in words) [1] | Vmax [2] [EU/ml]
O=C(O)COc1ccc(Cl)cc1Cl [2,4 Dichlorophenoxy acetic acid] | 188 ± 85 | competitive | 460 | inhibited | –
CC(=NC#N)N(C)Cc1ccc(Cl)nc1 [Acetamiprid, N - [(6-chloro-3-pyridyl)methyl] -N′-cyano-N-methyl-acetamidine] | 1560 ± 733 | competitive | 4100 | inhibited | –
CC1(C)C(C=C(Cl)Cl)C1C(=O)OC(C#N)c1cccc(Oc2ccccc2)c1 (centres unmarked) [Cypermethrin, [Cyano-(3-phenoxyphenyl)methyl] 3-(2,2-dichloroethenyl) -2,2-dimethylcyclopropane-1-carboxylate] | 310 ± 88 | – | 320 | inhibited | –
COP(=O)(OC)OC=C(Cl)Cl [Dichlorvos, 2,2-dichlorovinyl dimethyl phosphate] | 17.5 ± 5 | – | 24 | inhibited | –
O=C(O)CNCP(=O)(O)O [Glifosat- izopropilamine salt, glyphosate isopropylamine salt] | 266 ± 100 | competitive | 160 | inhibited | –
O=[N+]([O-])NC1=NCCN1Cc1ccc(Cl)nc1 [Imidacloprid, N-{1 - [(6-Chloro-3-pyridyl)methyl] -4,5-dihydroimidazol-2-yl} nitramide] | 630 ± 283 | – | 490 | inhibited | –
(R) -2- [4- (6-chloro-1,3-benzoxazol-2-yloxy) phenoxy] propionic acid [Fenoxaprop-p-ethyl] | 133 | competitive | 230 | inhibited | –
g-glu-cys-gly [GSH] | – | – | – | – | 0.048
